According to paper PMC2715132 (The Journal of Experimental Medicine, 2009):
Read-outs that look alike come from different tables or passages of the source.

What was measured:
T. gondii RH WT [1] = test: Immunofluorescence of intracellular T. gondii; type: cell-based, Toxoplasma gondii; conditions: IFA, 24 h, 40 nM FR235222, 1 µM pyrimethamine
Procedure, shortened: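 Confluent HFF monolayers infected with RH tachyzoites with 40 nM test compound, 0.1% DMSO or 1 µM pyrimethamine for 24 h. Fixed/permeabilized 20 min (3% formaldehyde, 0.2% Triton X-100) and blocked with 5% FBS/5% goat serum. Stained with anti-AcH4 antiserum and anti-IMC1 monoclonal (1:1,000), Alexa 568/488 secondaries, and Hoechst 33258 for DNA.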

T. gondii RH M190D4 = test: T. gondii growth in HFF monolayer, [3H]uracil incorporation; type: cell-based, Toxoplasma gondii
Procedure, shortened: (§1)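 Confluent human fibroblasts infected with tachyzoites with or without test compound. After 72 h, washed and pulsed with [3H]uracil for 4 h, then washed and solubilized. Acid-precipitable radioactivity counted by liquid scintillation. EC50 by nonlinear regression.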

T. gondii Prugniaud = test: as above; type: cell-based; conditions: Toxoplasma gondii, read-out: EC50 (nM ± SD)
Procedure, shortened: as §1

T. gondii RH WT [2] = test: as above; type: cell-based; conditions: Toxoplasma gondii
Procedure, shortened: as §1

[3] = tested on: T. gondii type II Prugniaud strain; test: Bradyzoite differentiation, SRS9/P36 expression by IFA; type: cell-based, Toxoplasma gondii
[4] = tested on: 20.m00351 mRNA, T. gondii type II Prugniaud strain; test: Semiquantitative RT-PCR of 20.m00351 mRNA; type: cell-based, Toxoplasma gondii; conditions: 40 nM FR235222 for 3 d, n = 3
HFFs = test: Mammalian host cell proliferation; type: cell-based, human; conditions: in vitro, parasites versus HFF cells
[5] = tested on: histone H4 acetylation in T. gondii TgHDAC3^T99I resistant line; test: Immunoblot of histone acetylation in extracellular tachyzoites; type: cell-based, Toxoplasma gondii; conditions: 20 nM FR235222, immunoblot
[6] = tested on: histone H4 acetylation in T. gondii TgHDAC3^T99A resistant line; test: as above; type: cell-based, Toxoplasma gondii; conditions: 20 nM FR235222, immunoblot
N. caninum = N. caninum growth in HFF monolayer; type: cell-based, Neospora caninum; conditions: read-out: EC50 (nM ± SD), mean ± SD
P. falciparum = test: Antimalarial activity in vitro, P. falciparum intraerythrocytic growth; type: cell-based, Plasmodium falciparum; conditions: 3D7 chloroquine sensitive, Dd2 chloroquine resistant, Fig. 1 C, n = 4
Procedure, shortened: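 Drug exposure: 48 h for asynchronous 3D7 and Dd2 cultures, 20 h for plasmion-enriched 3D7 schizonts. Growth was read by […] incorporation, and EC50 was derived by nonlinear regression.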

[7] = tested on: histone H4 acetylation in T. gondii RH WT; test: Immunoblot of histone acetylation in extracellular tachyzoites; type: cell-based, Toxoplasma gondii
[8] = read-out: EC50, T. gondii intracellular growth
[9] = read-out: EC50 (nM ± SD), T. gondii RH M190D4 (FR235222-resistant mutant, TgHDAC3 T99A) in HFF monolayer, [3H]uracil incorporation, mean ± SD

CCc1nc(N)nc(N)c1-c1ccc(Cl)cc1 [Pyrimethamine, pyrimethamine]
AcH4 signals in nuclei of treated parasites versus DMSO control (T. gondii RH WT [1]): not observed
EC50 (T. gondii RH M190D4; Toxoplasma gondii, read-out: EC50 (nM ± SD)): 300 ± 11 nM
EC50 (T. gondii Prugniaud): 195 ± 1 nM
EC50 (T. gondii RH WT [2]; read-out: EC50 (nM ± SD), SD): 285 ± 61 nM
EC50 (T. gondii RH WT [2]; [8]): 300 nM
induction of SRS9/P36 ([3]; 1 µM pyrimethamine, 2–3 d, IFA with anti-P36): very weak induction

O=C(CCCCCN1C(=O)c2cccc3cccc(c23)C1=O)NO [Scriptaid]
EC50 (T. gondii RH WT [2]; [8]): 400 nM

CCC(=O)CCCCC[C@@H]1NC(=O)[C@H]2CCCCN2C(=O)[C@H]([C@@H](C)CC)NC(=O)[C@H](Cc2cn(OC)c3ccccc23)NC1=O [Apicidin, apicidin]
EC50 (T. gondii RH M190D4; [9]): 67 ± 16 nM

FR235222
20.m00351 mRNA levels [4]: accumulated
AcH4 signals in nuclei of treated parasites versus DMSO control (T. gondii RH WT [1]): higher
EC50 (T. gondii RH M190D4; [9]): 62 ± 5 nM
sensitivity of parasites relative to HFF cells (HFFs): ~10 times
change of AcH4 signals [5]: remained unchanged
increase of AcH4 signals [6]: approximately threefold
EC50 (N. caninum): 8 ± 2 nM
comparison of EC50s on clones 3D7 and Dd2 (P. falciparum): equivalent
increase of AcH4 signals ([7]; WT, 20 nM FR235222, immunoblot): approximately eightfold
increase of AcH4 signals ([7]; extracellular tachyzoites incubated with drug 4 h, immunoblot): approximately eightfold
acetylation of histones H2B (K12 and K15) and H3K9 ([7]; immunoblot, FR235222 treatment (Fig. S2)): not affected
parasitic vacuoles expressing SRS9/P36 ([3]; 40 nM FR235222, 2–3 d, IFA with anti-P36, n = 2): ~80%
